The data set is described as follows: Toxicity liver stage against HepG2, at 10uM. Format: cell-based. Also on record: test concentration 10 uM, cell line HepG2-A16-CD81EGFP. To be noted: human, HepG2-A16-CD81EGFP cells; read-out: INHIBITION
A digest of the protocol: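 Uninfected HepG2-A16-CD81EGFP cells, 3 × 10^3 per well, 1536-well, plated on prespotted compound at 10 μM final, parasite-free screening media added to match infected plates; puromycin 10 μM positive, DMSO 0.5% negative; run in parallel with 48 h PbLuc assay at 37 °C, 5% CO2; viability by CellTiter-Glo luminescence, normalized to controls.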

On to `Cc1cc(-c2nc(-c3c(C)ncc4c3CCNC4)no2)nc(C)n1`, for which the cytotoxicity at 10 µM turned out to be 4.43%.

With `Cc1nn(CC(F)F)c2c1c(C(F)F)cc(=O)n2CC(=O)O`, the cytotoxicity at 10 µM is 2.84%.

Regarding `CN1CCN(CC2CC2)C(=O)c2cnc(N3CCCCC3)nc21`, the cytotoxicity at 10 µM was found to be 4.84%.

On to `Cc1nc(CN2CCC(NS(C)(=O)=O)CC2)co1`, for which the cytotoxicity at 10 µM is -12.4%.

`Cc1cc(C[S+]([O-])CC(=O)NCc2cccc(Cl)c2)no1` (centres undefined): the cytotoxicity at 10 µM is -1.56%.

For the compound `Cc1c(C(=O)NCCC(=O)N2CCCC2)cccc1-c1ccccn1`, the cytotoxicity at 10 µM came to 1.39%.

With `CNc1cc2c(nn1)CCN(C(=O)c1ccc(-n3nccc3C)cc1)C2`, the cytotoxicity at 10 µM was -5.44%.

As for `CN(CC(=O)NC(C)(C)C)C(=O)C1CC(c2cccc(F)c2)=NO1` (centres undefined), the cytotoxicity at 10 µM turned out to be 19.5%.

For the compound `COc1ccc(Br)cc1CCC(=O)N1CCSCC1`, the cytotoxicity at 10 µM is 5.48%.

Regarding `Cc1nn(C)c(Cl)c1C1CCCN1Cc1ccc(C(N)=O)cc1` (centres undefined), the cytotoxicity at 10 µM is -3.69%.

As for `OC1(CN2CCC(Oc3cccc(C(F)(F)F)c3)CC2)CCNC1` (centres undefined), the cytotoxicity at 10 µM is 1.05%.

Regarding `Cc1nccn1[C@@H]1CC[C@@H](NC(=O)CCCn2cccn2)[C@H]1O`, the cytotoxicity at 10 µM is -6.28%.

Consider `CNC(=O)CN1CCCC12CCN(C(=O)c1ccc(F)cc1)CC2`, for which the cytotoxicity at 10 µM came to 5.03%.

For `COc1cccc(CC(=O)N2CC[C@@H]3NC(=O)CC[C@@H]32)c1`, the cytotoxicity at 10 µM is -4.04%.

As to `Cn1ccnc1C(=O)N1CCC2(CCN2CC2CC2)C1` (centres undefined), the cytotoxicity at 10 µM stood at 11.8%.

For the compound `CCN1CC(C(=O)N2CC(Oc3ccccc3F)C2)CC1=O` (centres undefined), the cytotoxicity at 10 µM was -2.49%.

On to `Cc1nc(-c2cc(C(=O)N3CCN(C)CC3)c3ccccn23)cn1C`, for which the cytotoxicity at 10 µM came out at 8.73%.

For the compound `c1ccc(CN2CC[C@@H]3[C@@H](CO[C@@H]3CNc3ncccn3)C2)nc1`, the cytotoxicity at 10 µM is -4.09%.

Turning to `COCc1ccc(CNC(=O)C2=NN(c3ccccc3)C(=O)CN2)cc1`, the cytotoxicity at 10 µM was 26.7%.

`COc1cccc2c1OCC(C(=O)N1CCN(S(C)(=O)=O)CC1)C2` (centres undefined): the cytotoxicity at 10 µM is -7.23%.

As to `CCn1ncnc1C(C)NC(=O)COc1ccc(Cl)cc1Cl` (centres undefined), the cytotoxicity at 10 µM came to 2.8%.

In the case of `CCNC(=O)CNC(=O)Nc1cccc(Cl)c1SC(F)F`, the cytotoxicity at 10 µM is -1.76%.

As to `COc1ccccc1CNc1ncc(-c2cc(C)no2)c(C(C)C)n1`, the cytotoxicity at 10 µM worked out at 8.49%.

On to `CC(C)(C)c1ccc2c(c1)CCN2C(=O)c1ccc(=O)[nH]n1`, for which the cytotoxicity at 10 µM is 2.87%.

For `Cc1ccc([C@@H]2CN(C(=O)c3ccoc3C)C[C@H]2NC(=O)C2CC2)cc1`, the cytotoxicity at 10 µM came out at 4.22%.

As for `COc1ccc(C2CCCN2C(=O)c2ccnc(NC3CC3)c2)cc1` (centres undefined), the cytotoxicity at 10 µM was 3.07%.

On to `CCSc1ncc(CN2CCN(c3ccc(C#N)cc3)C(=O)C2)cn1`, for which the cytotoxicity at 10 µM was -2.54%.

As for `O=C(Nc1nccs1)NC1CCN(Cc2ccccc2)C1` (centres undefined), the cytotoxicity at 10 µM was -9.93%.

As for `COc1c(C2CCCN2C(=O)c2cnc[nH]2)c(C)nn1C` (centres undefined), the cytotoxicity at 10 µM is -1.68%.

With `COc1ccc(CN(C)CC(O)COCc2ccccc2Cl)c(OC)c1` (centres undefined), the cytotoxicity at 10 µM stood at 18.8%.

For the compound `COc1ccccc1C(=O)N1CCCC1c1ncc2c(n1)CCNC2` (centres undefined), the cytotoxicity at 10 µM was -12.3%.

Take `CCN(CC)C(=O)c1cc(Br)cc(S(=O)(=O)N2CCOCC2)c1F`: the cytotoxicity at 10 µM was -2.43%.

With `O=S(=O)(CCCn1cncn1)Cc1ccccc1Cl`, the cytotoxicity at 10 µM was -5.91%.

Turning to `O=C(NCCN1CCCCC1)c1cccc(Cl)c1Cl`, the cytotoxicity at 10 µM stood at 6.04%.

Turning to `Cc1n[nH]c(C)c1C1COCCN1C(=O)c1cc(F)ccc1F` (centres undefined), the cytotoxicity at 10 µM is -9.24%.

As for `O=C1CCC2(CCCN(C(=O)Cc3cccnc3)C2)N1` (centres undefined), the cytotoxicity at 10 µM was 6.88%.

`O=C(CCc1cc(Cl)no1)N1CCC(c2cc3ncccc3cn2)CC1`: the cytotoxicity at 10 µM was 4.76%.

For the compound `Cc1cc(C)c2c(NCc3nncn3C3CCCCC3)ncnc2n1`, the cytotoxicity at 10 µM was -0.404%.

`Cc1nc(C)n(CC2CCCN(Cc3cn4c(C)cccc4n3)C2)n1` (centres undefined): the cytotoxicity at 10 µM was -6.01%.

For the origin of these results see ChEMBL document CHEMBL4513216, “Probing the Open Global Health Chemical Diversity Library for Multistage-Active Starting Points for Next-Generation Antimalarials” (ACS Infect Dis, 2020).
